# UCH37 DUB inh = human UCH37 deubiquitinating enzyme inhibition | inhibition, % (test concentration not listed) | actives 0.33% (n = 330,000) | AID 588478 | purified proteasome/UCH37, Ub-AMC cleavage fluorescence;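 active means mean inhibition over replicate wells above about 20%, limit read from the data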;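 further: 0% = compound-free wells with enzyme and 100% = wells lacking proteasome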
# Target sequence (Q9Y5K5 whole entry, looked up): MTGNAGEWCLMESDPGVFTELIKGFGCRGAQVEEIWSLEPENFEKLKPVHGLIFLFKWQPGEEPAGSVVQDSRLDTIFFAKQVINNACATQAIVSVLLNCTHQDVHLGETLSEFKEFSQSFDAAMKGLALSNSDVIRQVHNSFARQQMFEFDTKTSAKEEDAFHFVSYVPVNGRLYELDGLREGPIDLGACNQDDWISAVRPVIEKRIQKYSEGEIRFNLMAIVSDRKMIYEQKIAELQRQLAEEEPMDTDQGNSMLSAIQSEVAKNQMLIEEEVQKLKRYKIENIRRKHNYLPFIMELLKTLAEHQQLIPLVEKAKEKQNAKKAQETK
#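 Material: Human UCH37 enzyme supplied as purified proteasome complex | Schedule: 30 min preincubation with enzyme, 25 min cleavage at room temperature | Detection: AMC fluorescence 355/460 nm | Measure: % inhibition of Ub-AMC cleavage fluorescence | Controls: Wells without proteasome as full block, compound-free enzyme plus substrate as uninhibited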
# FAS TE block = FAS thioesterase (human) inhibition | recombinant FAS-TE, OMFH fluorogenic substrate, fluorescence endpoint | inhibition, % at 15 µM | actives 0.67% (n = 360,000) | P49327;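 active means compounds whose normalised, plate-corrected inhibition of enzyme fluorescence in the single-dose primary screen is 50% or more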;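 further: 0% = DMSO with enzyme and 100% = substrate without enzyme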
# ALR H2O2 inh = inhibitors of human sulfhydryl oxidase ALR; P55789; purified ALR, DTT oxidation, H2O2 HRP-luminol luminescence; inhibition, % (concentration not given with the values); actives 3.8% (n = 290,000); AID 485317;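 active means mean replicate inhibition above about 79%, with every replicate also reaching it, limit read from the data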
# Target sequence (P55789 whole entry, looked up): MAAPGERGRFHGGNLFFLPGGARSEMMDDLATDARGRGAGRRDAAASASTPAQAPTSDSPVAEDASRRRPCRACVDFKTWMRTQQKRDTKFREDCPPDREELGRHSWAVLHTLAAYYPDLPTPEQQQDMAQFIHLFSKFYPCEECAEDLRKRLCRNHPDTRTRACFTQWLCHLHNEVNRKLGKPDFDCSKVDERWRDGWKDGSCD
# M18AAP inhibitor = blocks P. falciparum M18 aspartyl aminopeptidase | recombinant PfM18AAP, H-Glu-NHMec fluorogenic cleavage | inhibition, % at 7.35 µM | actives 1.2% (n = 290,000) | AID 1822;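 active means inhibition above the campaign mean inhibition over all tested compounds plus 3 SD, cut at about 28% in these data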;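 further: 0% = plate median of test compound wells and 100% = 2 mM ZnCl2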
# Rtt109 Vps75 = C. albicans Rtt109 histone acetyltransferase inhibition | Q5AAJ8 | purified Rtt109/Vps75, ThioGlo CoA-SH fluorescence, 4 h | inhibition, % at 34.9 µM | actives 0.16% (n = 330,000);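 active means inhibition of at least 50% in every replicate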
# HDAC3 inhib = blocks human histone deacetylase 3; inhibition, % at 8.3 µM; recombinant HDAC3, fluorogenic peptide/trypsin coupled, fluorescence; actives 0.15% (n = 320,000); O15379; in the data active means inhibition above about 26%, passing the limit was not always enough
# Starred values were filed as active, the others as inactive; u = inconclusive; x = no result given. In the library only some 4.6% were active in any assay of this set; here they are far more common.
SMILES,UCH37 DUB inh,FAS TE block,ALR H2O2 inh,M18AAP inhibitor,Rtt109 Vps75,HDAC3 inhib
O=C(O)Cn1cc(C(=S)N2CCOCC2)c2ccccc21,4,-10,98*,-6,-6,5
O=C(CN1CCCCCC1)NN=Cc1cccs1,1,x,x,x,x,x
COC(=O)c1ccc(CSc2nc3c(cnn3-c3ccc(C)c(C)c3)c(=O)[nH]2)o1,4,-1,-1,6,4,-6
COc1ccccc1C=NNC(=O)c1ccc(Cn2nc([N+](=O)[O-])cc2C)cc1,6,x,x,x,x,x
O=c1cc(O)nc(SCc2ccc(Cl)cc2)[nH]1,3,-2,98*,3,12,u
O=C(CCN1CCOCC1)c1ccccc1,3,-11,8,0,3,-2
C=CCn1c(SCC(=O)N(C)C)nc2cc(C(=O)O)ccc2c1=O,-3,-1,x,4,10,0
Cc1ccc(C=NN2C(=O)c3ccccc3NC2c2ccc(C)cc2)cc1 (centres undefined),-11,x,x,x,x,x
OC1C=CSc2nc3ccccc3n21 (centres undefined),1,-10,86*,-10,3,3
O=C(Cc1ccc(Br)cc1)NN=Cc1cccnc1,5,x,x,x,x,x
CCOC(=O)C=c1sc(=C(C#N)C(N)=O)n(-c2ccccc2)c1=O,5,x,x,x,x,x
CCOc1ccc(-c2cc3nc(C4CCN(C(=O)OC(C)(C)C)CC4)c(C(=O)O)cn3n2)cc1,-75,7,98*,-2,10,-5
NC(=O)NN=C/C=C/C=C/c1ccc(F)cc1,0,x,x,x,x,x
CN=c1nc(-c2ccccc2)n(-c2ccccc2)s1,4,-26,-6,x,1,56*
COC(=O)c1c(SCc2ccc(C#N)cc2)nc(=O)[nH]c1C,0,2,44,3,-17,4
COc1cc(Br)cc(C=NNC(=O)Cc2ccccc2)c1O,0,x,x,x,x,x
Cc1ccc(NC2=C(Cl)C(=O)OC2OC(=O)c2ccco2)c(C)c1 (centres undefined),x,44,99*,11,3,12
CCn1c(N=Cc2ccccc2O)nc2ccccc21,2,x,x,x,x,x
Oc1ccccc1/C=N/N1CCCCC1,x,-2,-38,2,3,4
O=C(NN=Cc1cc(Br)cc(Cl)c1O)c1ccc2c(c1)OCO2,0,x,x,x,x,x
O=C(CSc1c2c(nc3ccc(Cl)cc13)CCCC2)NCCCN1CCOCC1,7,-8,98*,-12,-32,6
CCCCn1nc(NS(=O)(=O)c2cccc3nonc23)c2cc3cccc(C)c3nc21,3,17,98*,-3,4,-1
COc1ccc2[nH]c(C(=O)O)c(NS(=O)(=O)c3ccc(C)c(C)c3)c2c1,-12,-3,97*,-2,-10,-12
O=C(NN=C1CC2C=CCC12)c1ccc(Br)o1 (centres undefined),4,x,x,x,x,x
COc1ccc(-c2csc3nc(-c4cccnc4)nc(Cl)c23)cc1OC,2,30,98*,10,4,3
SMILES,UCH37 DUB inh,FAS TE block,ALR H2O2 inh,M18AAP inhibitor,Rtt109 Vps75,HDAC3 inhib
CC1CCOC(c2coc3ccccc3c2=O)O1 (centres undefined),-1,-4,3,-1,0,0
Cc1cc(C)c2nc(SCC#N)cc(C)c2c1,2,26,-11,5,1,-5
CCn1c(SCC(=O)N/N=C/C=C\c2ccco2)nc2ccccc21,x,6,32,12,-1,-6
N#C/C(C(N)=O)=c1/ccc2c(c1)N1C3=C(CCCC3)CC3CCCCC31N=2 (centres undefined),x,x,65,1,5,5
O=C(CCC(=O)Nc1nnc(C2CCCCC2)s1)Nc1ccccc1,3,2,1,0,-6,0
CCOc1ccccc1Nc1nc2ccccc2[nH]1,0,-9,96*,-9,6,6
CC(=NNC(=O)c1cc(-c2ccccc2)nc2c(Cl)cccc12)c1cccnc1,-4,x,x,x,x,x
O=C(COC(=O)c1ccc([N+](=O)[O-])o1)NC1CCS(=O)(=O)C1 (centres undefined),25*,-7,x,-3,1,-3
C=CCc1c(C)nc(C)nc1NN=Cc1ccc(N(C)C)cc1,-60,x,x,x,x,x
CC1CCN(S(=O)(=O)c2ccc3c(c2)CC(C)N3C(=O)C2CCC2)CC1 (centres undefined),5,16,-1,-11,11,9
CCCCOc1ccc(C(=O)CCN2CCOCC2)cc1,-1,-3,98*,-5,-2,12
COc1cccc(C2c3[nH]c4ccccc4c3C[C@H]3C(=O)N(C4CC4)CC(=O)N23)c1 (some centres undefined),4,0,3,-1,-3,1
S=C(NCc1ccccn1)Nc1cccc(Cl)c1,3,-6,-12,30*,2,7
Cc1cc(NN)nc2ccc(Cl)cc12,3,-2,-10,31*,28,8
CC(=O)C(=NNc1ccccc1)Sc1nnc(CCc2ccccc2)n1-c1ccccc1,7,x,x,x,x,x
Cc1ccc(S(=O)(=O)/N=C2/NC(=O)/C(=C\c3cc(Br)cc(Br)c3O)S2)cc1,20,-12,99*,7,34,11
COC(=O)c1ccc(C=NN2CCN(Cc3ccc(C)cc3)CC2)cc1,3,x,x,x,x,x
Cc1ccc(C(=O)NCC(=O)NC2CCCCCC2)cc1,2,-4,-9,-3,61*,1
O=[N+]([O-])c1cc(Cl)c(O)c2ncccc12,25*,11,x,2,-47,x
CCOC(=O)CCS(=O)(=O)c1nc(-c2ccccc2)cc(C(F)(F)F)n1,x,18,87*,-2,24,-17
c1coc(-c2nnc(-c3cccs3)o2)c1,-122,-9,-13,3,-12,-55
Cc1ccc2cc(/C=C/C(=O)c3ccco3)c(Cl)nc2c1,4,2,11,0,x,1
CCCCn1c(=NC(=O)c2ccco2)c(C(=O)OCC)cc2c(=O)n3ccccc3nc21,-79,36,x,27,4,-256
CC(=O)NS(=O)(=O)c1ccc(N=c2ssc3c2-c2cc(C)c(C)cc2NC3(C)C)cc1,3,-9,99*,6,7,3
CC1CCN(c2ccccc2NC(=O)c2cc([N+](=O)[O-])ccc2N2CCOCC2)CC1,5,34,-10,-2,54*,-10
SMILES,UCH37 DUB inh,FAS TE block,ALR H2O2 inh,M18AAP inhibitor,Rtt109 Vps75,HDAC3 inhib
CCCCNC(=S)NNC(=O)c1sccc1C,3,-9,45,15,-7,-3
O=C1CS/C(=N/N=Cc2c[nH]c3ccccc23)N1,2,x,x,x,x,x
COc1cc(NC(=O)CC(C)=NNC(=O)Cc2ccccc2)c(OC)cc1Cl,0,x,x,x,x,x
Cc1ccc(N2NC(=O)/C(=C/c3ccc(-c4ccc(Cl)c(C(=O)O)c4)o3)C2=O)cc1,6,-9,99*,-8,x,4
CCOC(=O)CSc1nc(N)c(C(=O)Nc2ccc(N(C)C)cc2)s1,12,-2,88*,4,11,-3
O=C1c2ccccc2C(=O)c2c1cccc2N1CCCC1,8,24,x,5,1,9
Cc1ccc(NC(=O)CSCCc2ccccn2)nc1,0,-7,97*,6,-11,-5

# Source: PubChem BioAssay
